N-glyco inh: increase of ERlucT glycosylation luciferase signal, primary screen, N-linked glycosylation inhibitor project, D54 ERlucT cells, luminescence, set 2. D54 ERlucT glycosylation luciferase reporter, 24 h; percent of 100 nM tunicamycin response. reporter increase, % at 12.5 µM. actives 0.23% (n = 360,000);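 active = mean luciferase reporter signal, scaled so untreated is 0 and the glycosylation-blocking control 100, at or above a set limit in every replicate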;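 note: luciferase carries N-glycosylation sites so blocking glycosylation raises the light; 0% = median of neutral control wells and 100% = median of 100 nM tunicamycin wells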
ALR inh: inhibitors of human ALR sulfhydryl oxidase, primary screen, biochemical, H2O2 detection, HRP-luminol luminescence, single point | FAD-linked sulfhydryl oxidase ALR (Homo sapiens), P55789 | purified ALR, DTT oxidation | inhibition, % (concentration not given with the values) | actives 3.8% (n = 290,000);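 active = mean replicate inhibition above about 79%, with every replicate also reaching it, limit read from the data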
Target sequence (P55789 whole entry, looked up): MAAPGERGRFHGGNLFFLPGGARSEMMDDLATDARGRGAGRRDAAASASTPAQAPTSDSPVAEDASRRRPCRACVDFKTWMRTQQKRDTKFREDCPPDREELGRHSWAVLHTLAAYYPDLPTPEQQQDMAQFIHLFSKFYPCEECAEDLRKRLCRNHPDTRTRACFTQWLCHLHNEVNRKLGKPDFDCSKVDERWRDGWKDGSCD
T cell HTS: modulators of CD8 T cell-vesicle binding, primary screen, mouse 2C CD8+ T cells, flow cytometry. 2C CD8+ T cell-vesicle binding; stronger effect = lower value. response (vesicle binding), % at 7 µM. actives 0.068% (n = 330,000). AID 2052, 2009;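 active = response, share of CD8 T cells binding vesicles, and their 90th percentile fluorescence all below set limits, cut at about 80% in these data, passing the limit was not always enough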;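 note: values below 100% mean blocked vesicle binding to the CD8+ T cells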
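Read-out – percent CD8+ FL2 mean versus row control · System – murine 2C transgenic CD8+ T lymphocytes · Times – 1.5 h cell–vesicle binding at 37 °C, then 20 min icy labelling · Control set – naked vesicles low, QL9 vesicles with vehicle high · Detection – cytometric PE anti-B7-1 and Alexa647 anti-CD8 signals after 1% paraformaldehyde fixation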
* marks the source's active call; other numbers are inactive results; i = inactive; ? = inconclusive; · = no result given. This is one part of a sample in which hits are shown more often than they occur.

SMILES	N-glyco inh	ALR inh	T cell HTS
C[C@H](NC(=O)c1ccco1)C(=O)Nc1ccc(C#N)cc1	-0.2	·	477.8
COc1cc(/C=C/C(=O)OC[C@H]2O[C@H](OC3(CO)OC(CO)C(O)C3O)[C@H](O)[C@@H](O)[C@@H]2O)ccc1O (stereo not given in full)	2.4	?	266.0
O=C(O)c1cc2c([nH]c1=O)CCCC2	2.2	3.0	528.7
NC(=O)CC(NC(=O)c1cccc(Br)c1)c1ccc(NC2CCN(Cc3ccccc3)CC2)c([N+](=O)[O-])c1 (stereo not given)	-2.1	-5.2	0.0
C=CCNc1cc(=O)n(Cc2ccccc2)c(=O)[nH]1	-1.6	0.7	800.7
COc1ccc(Cl)cc1N1C(=O)/C(=C\c2sccc2C)N=C1SCC(=O)NC1CC1	-2.4	81.0*	526.4
Cc1ccc(Oc2nc3ccccn3c(=O)c2/C=C(\C#N)C(=O)NC2CCS(=O)(=O)C2)c(C)c1 (stereo not given)	-3.3	83.8*	102.3
Cc1noc(C)c1CSc1nc2[nH]ncc2c(=O)n1-c1ccccc1	42.4*	1.7	166.1
Cc1ccc(Sc2c([N+](=O)[O-])ncn2C)cc1	16.7	97.7*	418.6
COc1cc(C(=O)OCCCc2cc3ccccc3c(=O)o2)cc(OC)c1OC	0.3	2.6	177.8
Cc1nc(SCc2ccccc2)c([N+](=O)[O-])[nH]1	0.5	·	258.8
COc1ccccc1C(C)NC(=O)CCNC(=O)c1ccc(Cl)cc1 (stereo not given)	0.3	·	318.6
CCCCCOc1ccc(CN2CCOCC2)cc1Cl	-7.1	-15.4	366.1
Cc1ccc(OCC(=O)NCc2ccccn2)cc1	-0.5	-0.6	168.8
O=S(=O)(c1cccs1)n1nnc2ccccc21	2.7	-3.9	174.5
CC(=O)NC(c1ccco1)c1cc(Cl)c2ccccc2c1O (stereo not given)	4.7	88.1*	451.9
Nc1nc(SCc2ccc(Cl)cc2Cl)ns1	0.8	98.6*	457.9
CCCNC(=O)N1CCCC(C(N)=O)C1 (stereo not given)	0.0	-4.4	703.9
CCOC1=C2CN(S(=O)(=O)c3ccc(C)cc3)[C@H](c3cccc4ccccc34)C[C@H]2[C@H]2C(=O)N(c3ccccc3)C(=O)[C@H]2C1	-3.0	·	·
CCn1c(CN2CCCCCC2=O)nnc1SCc1cnc(-c2ccccc2)s1	-0.6	98.6*	386.9
COc1ccc(CCNC(=O)c2[nH]c(C)c(C(C)=O)c2C)cc1OC	1.7	-2.9	57.5
O=C(NC1CC1)c1sc2ccccc2c1Cl	2.3	3.5	105.1
COc1ccc(NC(=O)CS(=O)CC(=O)Nc2ccc(-n3cnnn3)c(C)c2)cc1 (stereo not given)	1.5	30.2	215.0
Cc1c(NC(=O)c2ccc(C(=O)Nc3c(C)n(C)n(-c4ccccc4)c3=O)cc2)c(=O)n(-c2ccccc2)n1C	0.9	-21.2	268.1
O=C(NCc1ccco1)c1ccc(COc2ccccc2Cl)cc1	1.0	99.3*	132.9
SMILES	N-glyco inh	ALR inh	T cell HTS
N#Cc1ccc(NN=Nc2ccccc2C#N)cc1	-2.9	·	·
O=C(NNc1nc2ccccc2s1)c1ccccc1F	2.6	97.0*	403.3
COc1ccc(NC(=S)NCc2ccc(F)cc2)c(OC)c1	-1.0	98.7*	451.5
COc1cc(/C=N/Nc2ccccc2[N+](=O)[O-])cc(OC)c1O	2.3	73.7	222.2
O=[N+]([O-])c1cccc(CN2CCN(c3ncccn3)CC2)c1	0.3	-3.2	285.1
NNC(=O)c1ccc(NS(=O)(=O)c2ccc(Br)cc2)cc1	·	44.0	539.3
Cc1cccc2sc(N(CCN3CCOCC3)C(=O)CCS(=O)(=O)c3ccccc3)nc12	-4.3	·	182.7
COc1cccc(-c2nn3c(-c4ccco4)nnc3s2)c1	1.3	94.4*	292.5
Cc1ccc2c(CN3CCC(C(N)=O)CC3)cc(=O)oc2c1C	2.7	94.7*	449.5
Cc1cccc(C)c1NC(=O)CSc1nc(COc2ccccc2)nc2ccccc12	-0.9	-1.9	249.5
COc1ccc(-n2c(=O)c3c4c(sc3n3c(=S)[nH]nc23)CCCC4)cc1	-0.5	95.7*	148.0
COc1ccc(N2CCN(CC(O)COC(c3ccc(F)cc3)c3ccc(F)cc3)CC2)cc1 (stereo not given)	-2.9	23.5	163.8
COCCN1CCN(C(=O)c2cc(COc3ccc(F)cc3F)on2)CC1	2.1	-6.9	249.8
Nc1ccc(-c2nc3c(Cl)c(N)ccc3[nH]2)cc1	-0.2	98.5*	294.2
COc1cc2nc(NC(=O)c3ccccc3)[nH]c(=O)c2cc1OC	3.2	-0.7	231.6
